# Published values of several laboratories.
# Protocols differ between the studies behind these lines.
Structure (SMILES),assay,test system,conditions,quantity,result
COc1cc2c3c(n(CCCN4CCOCC4)c(=O)c2cc1OC)-c1cc2c(cc1C3=O)OCO2,,"male Fischer 344 rat, plasma","intravenous, 12 mg/m², single dose",half-life,126 min
CC1=C(C(=O)OC(C)(C)C)C(=O)/C(=C\c2cc(C)n(-c3ccccc3C(F)(F)F)c2C)N1,metabolic stability,"mouse, liver microsomes",1 µM,half-life,20 min
CCc1cc(-c2noc(-c3cc(OC)nc(C4CCCC4)c3)n2)cc(C)c1OC[C@@H](O)CO,,"Wistar rat, plasma","oral, 0.1 mg/kg, 3 h, single dose",concentration,6.2 ng/mL
COc1ccc2c(=O)n(C)c(-c3ccccc3)nc2c1,,"male Sprague-Dawley rat, brain","oral, 30 mg/kg, 2 h, single dose",concentration,20 ng/g
Oc1c(Br)cc(Cl)c2cccnc12,,"Sprague-Dawley rat, plasma","intravenous, 2 mg/kg",half-life,534 min
Cc1ccc(-c2cc(C(F)(F)F)nn2-c2ccc(S(N)(=O)=O)cc2)cc1,,"male Sprague-Dawley rat, plasma","oral, 20 mg/kg, 4 h",concentration,1500 nM
COC(=O)[C@H](N)CSSC[C@@H](N)C(=O)OC,chemical stability,"dog, plasma",,half-life,15.1 min
Cc1noc(C)c1Cn1cc(N2C(=O)CN(Cc3cccc(O)c3)C2=O)cn1,,"male Sprague-Dawley rat, plasma","intravenous, 1 mg/kg, 30 min",concentration,12.1 ng/mL
CCOC(=O)C1=C(C)N/C(=C/c2cc(C)n(-c3ccc(CN4CCCCC4)cc3)c2C)C1=O,metabolic stability,"mouse, liver microsomes",1 µM,half-life,29 min
Cc1noc(C)c1Cn1cc(N2C(=O)N(Cc3cccc(O)c3)C(C)(C)C2=O)cn1,,"male Sprague-Dawley rat, plasma","oral, 100 mg/kg, 4 h, single dose",concentration,2.9 ng/mL
CCOC(=O)C1=C(C)N/C(=C/c2cc(C)n(-c3ccc(S(=O)(=O)C(F)(F)F)cc3)c2C)C1=O,metabolic stability,"mouse, liver microsomes",1 µM,half-life,30 min
CCc1cc(C(=O)NC)c2nccc(N3CCc4c(cc(Cn5ccnc5)cc4-c4cn(C)nc4C(F)(F)F)C3=O)c2c1,,"male Sprague-Dawley rat, plasma","intravenous, 3 mg/kg",C0,2600 ng/mL
CC1=C(C(=O)OCc2ccccc2)C(=O)/C(=C\c2cc(C)n(-c3ccccc3C(F)(F)F)c2C)N1,metabolic stability,"mouse, liver microsomes",1 µM,half-life,3.1 min
COc1cccc(-c2n[nH]c(SCc3ccccn3)n2)c1OC,,"female Sprague-Dawley rat, plasma","intravenous, 1 mg/kg, 4.98 min, single dose",concentration,4780 ng/mL
CCOC(=O)[C@@]12C[C@@H]1[C@@H](n1ccc3c(NC)nc(C#Cc4ccc(Cl)s4)nc31)[C@H](O)[C@@H]2O,,"male Sprague-Dawley rat, plasma","intravenous, 0.5 mg/kg, 4 h",concentration,1.88 ng/mL
